Screening results deposited in PubChem BioAssay by several laboratories.
DNA FID counter – displaces DNA intercalator in HCV helicase counter-screen; DNA fluorescent intercalator displacement, fluorescence; inhibition, % at 7.9 µM; actives 0.17% (n = 290,000); in the data active means inhibition above about 37%;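 further: 0% = vehicle and 100% = reference compound; higher means more ethidium bromide displaced from hairpin DNA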
GRK2 inh – blocks RNA aptamer binding to human GRK2; P25098; bead flow cytometry, FAM-aptamer displacement from GRK2; inhibition of aptamer binding, % at 10 µM; actives 0.59% (n = 330,000);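 active means inhibition of aptamer binding above 40%, roughly 3 SD of noise, on plates passing a quality check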;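 further: median bead fluorescence of bound FAM aptamer so fluorescent compounds give negative values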
HCV NS3 hel inh – inhibitors of Hepatitis C virus NS3 helicase; actives 0.56% (n = 290,000); NS3 helicase DNA unwinding, Cy5 molecular beacon fluorescence; inhibition, % at 10.9 µM;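 active means inhibition above the mean of all tested compounds plus 3 SD, set per campaign, cut at about 35% in these data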;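 further: 0% = DMSO wells and 100% = thioflavine S control wells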
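Material: hepatitis C virus NS3 helicase domain fragment enzyme; measured by: Cy5 fluorescence, 0 and 60 min reads; control set: DMSO and thioflavine S; incubation: 60 min unwinding reaction at 25 °C after ATP addition; read-out basis: % inhibition from 60/0 min fluorescence ratio, DMSO 0%, thioflavine S 100%; repeats: singlicate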
DAGLB inhibitor – blocks human DAGLB lipase activity. inhibition, % at 5.17 µM. actives 0.059% (n = 340,000). HEK293T DAGLB membrane lysate, EnzChek fluorogenic substrate. AID 504411. Q8NCG7; in the data active means inhibition above about 34%;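 further: 0% = enzyme with vehicle and 100% = wells lacking enzyme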
GPR7 antag – antagonists of human GPR7 (neuropeptides B/W receptor 1); actives 1.1% (n = 290,000); GPR7-expressing cells, fluorescence antagonist assay; AID 1861; inhibition, % at 4.4 µM; in the data active means inhibition above about 16%, passing the limit was not always enough;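 further: cells stimulated with the agonist NPW; 0% = agonist with vehicle and 100% = vehicle without agonist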
Target sequence (P48145 whole entry, looked up): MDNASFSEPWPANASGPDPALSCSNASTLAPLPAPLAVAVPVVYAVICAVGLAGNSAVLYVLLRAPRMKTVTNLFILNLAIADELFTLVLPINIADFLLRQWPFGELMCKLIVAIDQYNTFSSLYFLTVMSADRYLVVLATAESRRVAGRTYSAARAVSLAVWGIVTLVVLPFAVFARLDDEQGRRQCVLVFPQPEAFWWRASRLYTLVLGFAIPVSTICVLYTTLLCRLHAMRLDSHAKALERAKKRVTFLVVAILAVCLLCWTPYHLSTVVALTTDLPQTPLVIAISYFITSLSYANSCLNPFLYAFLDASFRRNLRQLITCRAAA
core dimer inh – HCV core protein dimerization inhibition; TR-FRET GST/Flag-core106 dimerization, 1536-well; inhibition, % at 5 µM; actives 0.33% (n = 300,000); AID 1899;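 active means inhibition above the mean of all tested compounds plus 3 SD, set per screening campaign, cut at about 45% in these data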
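Assay system: tagged HCV core106 pair (GST and Flag); medium: KF-containing HEPES buffer, pH 7.45, DTT, CHAPS, BSA; also added: Eu donor and XL665 acceptor anti-tag antibodies; dosing: 5 µM single dose; timing: compound-protein-antibody incubation 4 h at 22.5 °C; signal: TR-FRET 671 and 617 nm emission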
The depositor's hits bear a star; nt = no result given. Sampled rows, rich in hits. Any-hit rate of the full collection: about 2.2%.

SMILES | DNA FID counter | GRK2 inh | HCV NS3 hel inh | DAGLB inhibitor | GPR7 antag | core dimer inh
Cc1ccc(S(=O)(=O)N2CCN(C3CC(=O)N(Cc4ccccc4)C3=O)CC2)cc1C (stereo unspecified) | -28 | 2 | -13 | 1 | -4 | 1
Cc1cc(N2C(=O)c3ccc(C(=O)Nc4ccc(CC(=O)O)cc4)cc3C2=O)no1 | 1 | 2 | 15 | -1 | 2 | -9
O=c1ccc(-c2ccc(S(=O)(=O)Nc3ccccc3Cl)o2)n[nH]1 | -6 | 2 | -3 | -1 | 4 | 3
Cc1ccc(-c2csc(NC(=O)c3ccc(S(=O)(=O)N4CCc5ccccc54)cc3)n2)cc1 | -14 | 1 | 17 | -10 | -10 | 67*
CC1CCc2c(sc(NC(=O)COC(=O)c3ccc(NC(=O)CC#N)cc3)c2C#N)C1 (stereo unspecified) | nt | 2 | nt | -3 | nt | 18
O=C(Nc1cccc(O)c1)c1cnn2cccnc12 | -6 | 0 | 3 | -2 | -5 | -4
N#C/C(=C\c1ccc(Cl)cc1)c1n[nH]c(Cn2cncn2)n1 | -2 | 0 | -3 | 3 | -3 | -2
CCOC(=O)/C(C#N)=N/Nc1ccc(S(=O)(=O)N2CCc3ccccc32)cc1 | -8 | 82* | 6 | 5 | -7 | 26
Cc1sc(NC(=O)c2sc3nc4c(C)cccc4cc3c2N)c(C#N)c1C | 7 | 0 | 28 | 7 | -3 | 47*
COc1ccc(NC(=O)C(Cl)=C(Cl)Cl)cn1 | -10 | nt | -1 | 0 | 21 | nt
O=C(CSc1ccc(-c2ccco2)nn1)c1ccccc1 | -13 | 4 | 29 | -2 | -4 | 48*
N#Cc1c(N)sc(=S)c2c1CCN(Cc1ccccc1)C2 | nt | 27 | nt | nt | nt | 57*
Cc1ccc(NC(=O)c2c3c(nc4ccccc24)CCC3)cc1S(=O)(=O)N(C)C | -14 | 3 | 16 | 3 | -9 | 66*
O=C(CSc1nc2ccccc2c(=O)[nH]1)Nc1ccc(C(=O)O)cc1 | -8 | 0 | 15 | 0 | 20* | -3
Cc1cccc(COC(=O)CCCNC(=O)c2ccc(Cl)cc2)c1 | nt | 2 | nt | -6 | nt | nt
O=C(CC1SC(N2CCCCC2)=NC1=O)Nc1ccc(C(=O)NCc2ccccc2)cc1 (stereo unspecified) | nt | 0 | nt | -1 | nt | nt
COC(=O)CSc1ncnc2c1sc1nc(-c3ccco3)c3c(c12)CC(C)(C)OC3 | -11 | 1 | 20 | nt | 3 | 64*
OCC1OC(n2cnc3ccccc32)CC1O (stereo unspecified) | 0 | 1 | 8 | -4 | -3 | 2
C#CCOCCOCCOCCNc1nc(N2CCN(C(=O)[C@H]([C@@H](C)CC)n3cc([C@@H](N)Cc4ccc(O)cc4)nn3)CC2)nc(N2CCN(C(=O)[C@H]([C@@H](C)CC)n3cc([C@@H](N)CC(C)C)nn3)CC2)n1 | 47* | 0 | -62 | 0 | 1 | -2
CN(Cc1ccccc1)C(=O)c1ccc(NC(=O)Cc2ccc(NC(=O)C3CCCN(C(=O)c4ccccc4)C3)cc2)cc1 (stereo unspecified) | nt | nt | nt | -6 | nt | nt
N#Cc1c(N2CCCC2)ccc(Br)c1Cl | 1 | 0 | 12 | -9 | 17* | -8
Cc1ccc(S(=O)(=O)N(C)CC(=O)N(C)Cc2cccs2)cc1 | nt | nt | nt | 1 | nt | nt
Cc1cc(-c2ccc(S(=O)(=O)NCc3ccc(Cl)cc3)cc2)on1 | nt | nt | nt | -3 | nt | nt
N#Cc1c(NC(=O)CSc2ncnc3sccc23)oc(-c2ccco2)c1-c1ccco1 | -13 | 2 | 26 | 5 | 2 | 50*
CCCCSc1nc2c(cc1C#N)CCC2 | 3 | 0 | 5 | -11 | -6 | 3
SMILES | DNA FID counter | GRK2 inh | HCV NS3 hel inh | DAGLB inhibitor | GPR7 antag | core dimer inh
O=C(COC(=O)c1ccc(NS(=O)(=O)c2cccs2)cc1)NCc1ccco1 | -15 | 13 | 29 | 1 | -3 | 72*
CC1C(=O)N(Cc2cn(CCC3OCCCO3)nn2)CCS(=O)(=O)N1Cc1ccc(-c2ccncc2)cc1 (stereo unspecified) | nt | nt | nt | 0 | nt | nt
Cc1oc(-c2ccc(Cl)cc2)cc1-c1nn2c(-c3ccoc3C)nnc2s1 | -19 | 6 | 42* | 12 | -3 | 84*
CCOC(=O)Cn1c(=NC(=O)c2cc(-c3cccs3)nc3ccccc23)sc2cc(S(N)(=O)=O)ccc21 | -2 | 0 | 2 | -1 | 3 | -10
COc1cc2nc(=S)n(CCCN3CCOCC3)c(N)c2cc1OC | 45* | nt | 11 | -1 | 4 | nt
CCN(CC(=O)NC)S(=O)(=O)c1ccc(Br)cc1 | -3 | 2 | 5 | 0 | 16* | -4
c1ccc2c(c1)ccn2CCCN1CCCCC1 | nt | nt | nt | 2 | nt | nt
Cc1ccc(S(=O)(=O)c2ccc([N+](=O)[O-])o2)cc1 | nt | nt | nt | -8 | nt | nt
CCCN(CCC)C(=O)C[n+]1cccc(/C=N/O)c1 | 3 | 49* | -7 | 1 | -1 | -2
CC(C)Cc1nnc(NC(=O)Cc2cccs2)s1 | -12 | 2 | 31 | 3 | -1 | 67*
CCN(c1ccccc1)C1(O)C(=O)c2ccccc2C1=O | -2 | 0 | 1 | -3 | 20* | -3
S=C1NC2=C(CCCC2=C2SCCCS2)C(c2ccccc2)N1 (stereo unspecified) | 3 | 2 | 35 | 8 | 4 | 48*
Cc1ccc(-c2noc(Cn3nc(C(=O)O)c4ccccc4c3=O)n2)cc1 | -20 | 1 | -6 | -2 | -12 | 7
COc1cc(OC)c(NC(=O)CN(C)S(=O)(=O)c2ccc(-c3ccc(=O)[nH]n3)s2)cc1Cl | -49 | 1 | -5 | -4 | -5 | 53*
NC(=NC(=O)c1ccccc1)N1CCN(C(c2ccccc2)c2ccccc2)CC1 | -7 | 0 | -24 | -5 | -10 | 4
C=C(C)C(=O)Nc1cccc(C2=NOC3(C2)C[C@H](C(N)=O)N(C(=O)CC)C3)c1 (stereo partly specified) | nt | 72* | nt | -1 | nt | -76
Cc1nn(C)c(C)c1S(=O)(=O)N(CC(=O)NCCCN1CC(C)CC(C)C1)c1ccc(C(C)C)cc1 (stereo unspecified) | 40* | 0 | -21 | 2 | 7 | -7
COc1cccc(NC(=S)Nc2cc(C)cc(C)n2)c1 | -9 | 0 | -3 | -8 | -8 | 86*
COc1ccc2oc(=O)c(/C(C)=N/Nc3nc(-c4cc(C)ccc4C)cs3)cc2c1 | 1 | 0 | 7 | -1 | 4 | 56*
CCN(CC)CCn1c2ccccc2c2nc3ccc([N+](=O)[O-])cc3cc21 | 44* | 15 | 3 | nt | -5 | -3
Cn1c(N)c(S(=O)(=O)NCc2ccc(F)cc2)c(=O)n(C)c1=O | -3 | 0 | 1 | -1 | -6 | -9
CN(C)c1cc(NC(=O)CNC(C)(C)C)c2ccccc2n1 | 53* | 0 | -12 | 1 | 4 | 1
Cc1ccc(OCc2cc(C(=O)N(C)C3CCCc4ccccc43)no2)cc1C (stereo unspecified) | nt | nt | nt | -14 | nt | nt
O=C(Cn1ccc2ccccc2c1=O)NCC1COc2ccccc2O1 (stereo unspecified) | -1 | 1 | 17 | -2 | 20 | 6
Cc1cccc(N2CCN(C(=O)[C@H](C)N3C(=O)C4CC=CCC4C3=O)CC2)c1C (stereo partly specified) | nt | 1 | nt | -1 | nt | nt
C#CCSc1nsc(SCC#C)c1C#N | 0 | 31 | 7 | -7 | -13 | 63*
